In ChEMBL document CHEMBL1240433, “Design, synthesis, and antitubercular evaluation of novel series of 3-benzofuran-5-aryl-1-pyrazolyl-pyridylmethanone and 3-benzofuran-5-aryl-1-pyrazolylcarbonyl-4-oxo-naphthyridin analogs” (Eur J Med Chem, 2010):
Converted amounts (≈) assume the structure as drawn.

Assays:
Vero = experiment: Cytotoxicity against african green monkey Vero after 72 hrs by MTT assay; assay type: cell-based; conditions: Chlorocebus sabaeus
How it was run: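 Mammalian Vero cells were used to determine IC50. The read-out was cellular reduction of MTT to a formazan product, measured with a non-radioactive cell proliferation kit.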

[1] = tested on: Mycobacterium tuberculosis; experiment: Antitubercular activity against Mycobacterium tuberculosis ATCC 35801 infected in CD1 mouse lung at 25 mg/kg, iv after 6 weeks; assay type: functional
How it was run: (§1)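 Female CD-1 mice, 6 weeks old, six per group, were infected intravenously via the caudal vein with 10^6 to 10^7 viable organisms. Dosing at 25 mg/kg intraperitoneally began 10 days after infection. Viable counts came from serial 10-fold dilutions on 7H10 agar after incubation at 37 °C in ambient air for up to 6 weeks, compared with vehicle-treated controls.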

[2] = tested on: Mycobacterium tuberculosis; experiment: Antitubercular activity against Mycobacterium tuberculosis ATCC 35801 infected in CD1 mouse spleen at 25 mg/kg, iv after 6 weeks; assay type: functional; how it was run: as §1
[3] = tested on: Mycobacterium tuberculosis; experiment: Antitubercular activity against Mycobacterium tuberculosis H37Rv after 6 weeks; assay type: functional
How it was run: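 Lowenstein-Jensen slope assay. DMSO stocks of 250 and 10 µg/mL were each mixed 0.8 mL into 7.2 mL L.J. medium, then inspissated at 75-80 °C for 3 days. A loopful of culture was dispersed with glass beads in sterile water by vortexing for 2 min and streaked onto the slopes. DMSO-only and drug-free media served as controls. Bacterial counts were read after 6 weeks at 37 °C.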

SMILES | IC50 (Vero) [µM] | log10cfu [1] | log10cfu [2] | MIC [3] [µg/mL]
O=C(c1ccncc1)N1N=C(c2cc3ccccc3o2)CC1/C=C/c1ccccc1 (stereo not given) | > 212 | 10.8 | 11.6 | 8.6 (≈ 21.9 µM)
O=C(c1ccncc1)N1N=C(c2cc3ccccc3o2)CC1c1ccccc1[N+](=O)[O-] (stereo not given) | > 245 | 9.5 | 10.5 | 8.2 (≈ 19.9 µM)
CCn1cc(C(=O)N2N=C(c3cc4ccccc4o3)CC2c2ccc(OC)cc2)c(=O)c2ccc(C)nc21 (stereo not given) | > 156 | 9.32 | 10.77 | 6.3 (≈ 12.4 µM)
NNC(=O)c1ccncc1 [ISONIAZID] | > 130 | 4.62 | 5.45 | 0.32 (≈ 2.33 µM)
CCn1cc(C(=O)N2N=C(c3cc4ccccc4o3)CC2c2ccc(Cl)cc2)c(=O)c2ccc(C)nc21 (stereo not given) | > 160 | 11.52 | 12.12 | 8.3 (≈ 16.2 µM)
CCn1cc(C(=O)N2N=C(c3cc4ccccc4o3)CC2c2ccccc2Cl)c(=O)c2ccc(C)nc21 (stereo not given) | > 178 | 10.85 | 10.96 | 7.8 (≈ 15.3 µM)
O=C(c1ccncc1)N1N=C(c2cc3ccccc3o2)CC1c1ccc(O)cc1 (stereo not given) | > 200 | 7.46 | 8.2 | 4.5 (≈ 11.7 µM)
O=C(c1ccncc1)N1N=C(c2cc3ccccc3o2)CC1c1ccco1 (stereo not given) | > 208 | 11.4 | 12.6 | 9.6 (≈ 26.9 µM)
O=C(c1ccncc1)N1N=C(c2cc3ccccc3o2)CC1c1cccc([N+](=O)[O-])c1 (stereo not given) | > 240 | 10.8 | 11.6 | 7.5 (≈ 18.2 µM)
CCn1cc(C(=O)N2N=C(c3cc4ccccc4o3)CC2c2ccccc2[N+](=O)[O-])c(=O)c2ccc(C)nc21 (stereo not given) | > 85.4 | 5.67 | 6.12 | 1.9 (≈ 3.64 µM)
O=C(c1ccncc1)N1N=C(c2cc3ccccc3o2)CC1c1ccccc1Cl (stereo not given) | > 211 | 12.5 | 12.2 | 10.6 (≈ 26.4 µM)
CCn1cc(C(=O)N2N=C(c3cc4ccccc4o3)CC2c2ccc(N(C)C)cc2)c(=O)c2ccc(C)nc21 (stereo not given) | > 207 | 4.82 | 6.53 | 9.2 (≈ 17.7 µM)
COc1ccccc1C1CC(c2cc3ccccc3o2)=NN1C(=O)c1ccncc1 (stereo not given) | > 202 | 9.65 | 10.6 | 6.5 (≈ 16.4 µM)
COc1ccc(C2CC(c3cc4ccccc4o3)=NN2C(=O)c2ccncc2)cc1 (stereo not given) | > 200 | 8.6 | 9.24 | 6.8 (≈ 17.1 µM)
O=C(c1ccncc1)N1N=C(c2cc3ccccc3o2)CC1c1ccccc1O (stereo not given) | > 195 | 7.2 | 9.45 | 3.7 (≈ 9.65 µM)
CCn1cc(C(=O)N2N=C(c3cc4ccccc4o3)CC2c2ccccc2O)c(=O)c2ccc(C)nc21 (stereo not given) | > 158 | 4.11 | 5.36 | 1.2 (≈ 2.44 µM)
O=C(c1ccncc1)N1N=C(c2cc3ccccc3o2)CC1c1ccccc1 (stereo not given) | > 210 | 9.4 | 10.6 | 8.5 (≈ 23.1 µM)
CCn1cc(C(=O)N2N=C(c3cc4ccccc4o3)CC2c2ccco2)c(=O)c2ccc(C)nc21 (stereo not given) | > 186 | 9.66 | 10.52 | 7.5 (≈ 16.1 µM)
CCn1cc(C(=O)N2N=C(c3cc4ccccc4o3)CC2c2ccc(O)cc2)c(=O)c2ccc(C)nc21 (stereo not given) | > 148 | 5.49 | 7.21 | 3.2 (≈ 6.5 µM)
CN(C)c1ccc(C2CC(c3cc4ccccc4o3)=NN2C(=O)c2ccncc2)cc1 (stereo not given) | > 211 | 14.4 | 15.8 | 9.2 (≈ 22.4 µM)
CCn1cc(C(=O)N2N=C(c3cc4ccccc4o3)CC2c2ccccc2)c(=O)c2ccc(C)nc21 (stereo not given) | > 210 | 12.23 | 12.98 | 9.8 (≈ 20.6 µM)
CCn1cc(C(=O)N2N=C(c3cc4ccccc4o3)CC2c2ccccc2OC)c(=O)c2ccc(C)nc21 (stereo not given) | > 188 | 6.87 | 6.13 | 5.5 (≈ 10.9 µM)
CCn1cc(C(=O)N2N=C(c3cc4ccccc4o3)CC2c2cccc([N+](=O)[O-])c2)c(=O)c2ccc(C)nc21 (stereo not given) | > 164 | 2.65 | 3.25 | 2.3 (≈ 4.41 µM)
COc1ccc(C2CC(c3cc4ccccc4o3)=NN2C(=O)c2ccncc2)c(O)c1 (stereo not given) | > 191 | 6.98 | 6.52 | 3.3 (≈ 7.98 µM)
CO[C@H]1/C=C/O[C@@]2(C)Oc3c(C)c(O)c4c(O)c(c(/C=N/N5CCN(C)CC5)c(O)c4c3C2=O)NC(=O)/C(C)=C\C=C\[C@H](C)[C@H](O)[C@@H](C)[C@@H](O)[C@@H](C)[C@H](OC(C)=O)[C@@H]1C [RIFAMPIN] | > 74.5 | 3.21 | 3.98 | 0.6 (≈ 0.729 µM)
CCn1cc(C(=O)N2N=C(c3cc4ccccc4o3)CC2/C=C/c2ccccc2)c(=O)c2ccc(C)nc21 (stereo not given) | > 169 | 4.61 | 6.32 | 5.5 (≈ 10.9 µM)
CCn1cc(C(=O)N2N=C(c3cc4ccccc4o3)CC2c2ccccc2C(=O)O)c(=O)c2ccc(C)nc21 (stereo not given) | > 196 | 5.12 | 6.16 | 4.5 (≈ 8.64 µM)
O=C(c1ccncc1)N1N=C(c2cc3ccccc3o2)CC1c1ccc(Cl)cc1 (stereo not given) | > 221 | 13.8 | 12.4 | 11.5 (≈ 28.6 µM)
O=C(O)c1ccccc1C1CC(c2cc3ccccc3o2)=NN1C(=O)c1ccncc1 (stereo not given) | > 171 | 6.24 | 5.42 | 2.2 (≈ 5.35 µM)
CCn1cc(C(=O)N2N=C(c3cc4ccccc4o3)CC2c2ccc(OC)cc2O)c(=O)c2ccc(C)nc21 (stereo not given) | > 154 | 8.42 | 9.28 | 4.2 (≈ 8.04 µM)
